# PMC3442410 (Molecular Biology of the Cell, 2012)
# Numbering of substitutions follows the chain as printed.
# Experiments:
# OSBP-S5E = target: T1, OSBP-S5E (Oryctolagus cuniculus, UniProt P16258, S381E/S384E/S387E/S388E/S391E); experiment: Specific binding of [3H]25OH by purified OSBP-S5E; design: species or system rabbit
# T1 sequence (P16258 1-809 S381E/S384E/S387E/S388E/S391E): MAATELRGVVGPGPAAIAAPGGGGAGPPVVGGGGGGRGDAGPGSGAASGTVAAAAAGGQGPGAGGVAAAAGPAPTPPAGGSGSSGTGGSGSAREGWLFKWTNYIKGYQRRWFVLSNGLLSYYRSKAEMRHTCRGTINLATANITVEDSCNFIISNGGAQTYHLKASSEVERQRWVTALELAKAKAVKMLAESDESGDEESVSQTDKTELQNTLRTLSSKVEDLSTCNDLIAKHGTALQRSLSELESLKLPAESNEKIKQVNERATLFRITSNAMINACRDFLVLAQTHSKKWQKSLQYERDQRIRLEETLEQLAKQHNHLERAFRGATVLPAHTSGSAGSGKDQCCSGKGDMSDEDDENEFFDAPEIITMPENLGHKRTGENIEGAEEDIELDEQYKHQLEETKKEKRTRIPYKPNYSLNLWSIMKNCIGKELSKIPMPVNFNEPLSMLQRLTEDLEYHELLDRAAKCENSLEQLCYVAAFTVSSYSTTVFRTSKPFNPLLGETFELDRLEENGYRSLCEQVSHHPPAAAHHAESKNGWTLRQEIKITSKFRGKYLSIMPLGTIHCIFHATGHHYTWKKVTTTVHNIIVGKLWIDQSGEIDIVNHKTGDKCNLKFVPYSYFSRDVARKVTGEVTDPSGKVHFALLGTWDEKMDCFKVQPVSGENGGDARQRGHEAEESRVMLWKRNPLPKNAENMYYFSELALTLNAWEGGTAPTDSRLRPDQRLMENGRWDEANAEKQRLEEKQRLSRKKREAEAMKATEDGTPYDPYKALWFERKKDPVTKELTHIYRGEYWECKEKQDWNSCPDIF
# Procedure, shortened: (§1)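 His-tagged (C-terminal V5-His) rabbit OSBP or mutant expressed in Sf21 cells by baculovirus, purified and kept in Tris-HCl pH 7.4/250 mM NaCl. 12 pmol protein incubated with [3H]25OH in 10 mM HEPES pH 7.4, 100 mM KCl, 2% polyvinyl alcohol at 4°C, 16 h. Charcoal-dextran added for 30 min, then spun 10,000 × g, 10 min. Supernatant bound sterol counted by scintillation. Specific binding is total minus binding with 40-fold excess unlabeled 25OH.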
# SM synthesis = experiment: 25OH-activated SM synthesis; assay type: cell-based, CHO cells; details: 25OH 6 μM, 6 h
# Procedure, shortened: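 OSBP-deficient CHO cells (stable lentiviral shOSBP) grown in DMEM with 5% fetal calf serum, transiently transfected for 48 h (Lipofectamine 2000) with OSBP constructs carrying three silent shRNA-resistant mutations. Cells then treated with 25OH (6 μM) or solvent control for 6 h. SM and ceramide synthesis measured by [3H]serine incorporation. Mean and SEM of three experiments.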
# OSBP [1] = target: T2, OSBP (Oryctolagus cuniculus, UniProt P16258); experiment: Specific binding of [3H]25OH by purified OSBP; design: species or system rabbit
# T2 sequence (P16258 1-809): T1 sequence (P16258 1-809 S381E/S384E/S387E/S388E/S391E) with E381S, E384S, E387S, E388S, E391S
# Procedure, shortened: as §1
# OSBP-S381A = target: T3, OSBP-S381A (Oryctolagus cuniculus, UniProt P16258, S381A); experiment: Specific binding of [3H]25OH by purified OSBP-S381A; design: species or system rabbit
# T3 sequence (P16258 1-809 S381A): T1 sequence (P16258 1-809 S381E/S384E/S387E/S388E/S391E) with E381A, E384S, E387S, E388S, E391S
# Procedure, shortened: as §1
# OSBP-S3E = target: T4, OSBP-S3E (Oryctolagus cuniculus, UniProt P16258, S381E/S384E/S387E); experiment: Specific binding of [3H]25OH by purified OSBP-S3E; design: species or system rabbit
# T4 sequence (P16258 2-809 S381E/S384E/S387E limits assumed): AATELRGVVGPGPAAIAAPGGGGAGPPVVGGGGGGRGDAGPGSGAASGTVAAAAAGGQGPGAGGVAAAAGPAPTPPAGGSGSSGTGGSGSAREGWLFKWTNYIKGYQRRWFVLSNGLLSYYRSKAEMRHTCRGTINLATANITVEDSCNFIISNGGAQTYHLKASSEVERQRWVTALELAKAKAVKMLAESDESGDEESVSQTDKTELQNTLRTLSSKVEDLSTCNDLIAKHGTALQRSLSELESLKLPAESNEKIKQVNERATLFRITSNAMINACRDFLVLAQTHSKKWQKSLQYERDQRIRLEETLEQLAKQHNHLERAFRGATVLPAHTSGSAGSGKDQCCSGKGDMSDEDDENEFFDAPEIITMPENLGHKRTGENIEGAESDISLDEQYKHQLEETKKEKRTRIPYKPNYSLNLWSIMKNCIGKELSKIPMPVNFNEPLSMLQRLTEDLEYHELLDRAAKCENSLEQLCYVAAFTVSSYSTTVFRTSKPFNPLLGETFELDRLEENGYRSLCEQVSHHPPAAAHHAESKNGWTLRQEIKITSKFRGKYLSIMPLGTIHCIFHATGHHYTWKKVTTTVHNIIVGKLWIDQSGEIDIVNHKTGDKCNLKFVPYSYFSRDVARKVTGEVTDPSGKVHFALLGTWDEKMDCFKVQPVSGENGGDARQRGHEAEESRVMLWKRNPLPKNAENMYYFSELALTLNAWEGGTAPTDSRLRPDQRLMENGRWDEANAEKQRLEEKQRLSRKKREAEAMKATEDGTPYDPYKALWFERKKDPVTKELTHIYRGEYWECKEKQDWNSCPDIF
# Procedure, shortened: as §1
# OSBP [2] = target: T2, OSBP; experiment: Direct extraction of radiolabeled PI or PI; assay type: binding, rabbit; details: OSBP 50 pmol; liposomes with 0.5 mol% [32P]PI(4)P; compared with [3H]PI
# [3] = [3H]25OH, 12 pmol protein, 4°C, 16 h
Compound,Kd (OSBP-S5E),binding capacity (Bmax) (OSBP-S5E; [3]),"activation of SM synthesis (SM synthesis; deficient CHO cells expressing S381A/S3A, S5E/S3D or S5E/S3A double mutants)",activation of SM synthesis (SM synthesis; deficient CHO cells expressing wild-type OSBP),Kd (OSBP [1]),Bmax (OSBP [1]; [3]),Kd (OSBP-S381A),Bmax (OSBP-S381A; [3]),Kd (OSBP-S3E),Bmax (OSBP-S3E; [3]),extraction from liposomes into supernatant (OSBP [2])
"C[C@H](CCCC(C)(C)O)[C@H]1CC[C@H]2[C@@H]3CC=C4C[C@@H](O)CC[C@]4(C)[C@H]3CC[C@]12C [25OH, 25-hydroxycholesterol]",35 ± 9 nM,2.0 ± 0.26,2.5 fold,2.5 fold,28 ± 5 nM,0.63 ± 0.05,51 ± 12 nM,0.68 ± 0.11,58 ± 14 nM,0.49 ± 0.15,
phosphatidylinositol 4-phosphate [PI(4)P],,,,,,,,,,,extracted significantly more
